Measurements reported in ChEMBL document CHEMBL4138314, “Synthesis and Evaluation of N-Phenyl-3-sulfamoyl-benzamide Derivatives as Capsid Assembly Modulators Inhibiting Hepatitis B Virus (HBV)” (J Med Chem, 2018).
Converted amounts (≈) assume the structure as drawn. The source made the active and inactive calls. The calls are words filed in the database; no cut-off is given here.

Legend:
HBV genotype D = experiment: Antiviral activity against HBV genotype D infected in human HepG2.2.15 cells assessed as inhibition of viral DNA level treated twice for 3 days measured after 6 days by real time PCR; format: functional, organism-based; conditions: for EC50: Hepatitis B virus; for Activity: hepatitis B virus genotype D
[1] = (§1) Cytotoxicity against human HepG2 cells after 4 to 6 days by resazurin assay; format: cell-based; conditions: HepG2 cells
[2] = Kinetic solubility of the compound at pH 7.4 after 4 hrs by UPLC-UV analysis; format: physicochemical; conditions: buffer, read-out: Kinetic_solubility
Hepatitis B virus [3] = experiment: Antiviral activity against Hepatitis B virus infected in human HepG2.117 cells assessed as inhibition of viral DNA level after 3 days by real time PCR; format: functional, organism-based; conditions: HepG2.117, 72 h
[4] = Drug metabolism in human liver microsomes at 1 uM after 15 mins by LC-MS/MS analysis; format: ADME, microsome; conditions: read-out: Drug metabolism
How it was run: (§2)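 Compound incubated 15 min with human or mouse liver microsomes; stability expressed as percent turnover (metabolised) at 15 min.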

[5] = Drug metabolism in mouse liver microsomes at 1 uM after 15 mins by LC-MS/MS analysis; format: ADME, microsome; conditions: read-out: Drug metabolism; how it was run: as §2
[6] = Cytotoxicity against human HepG2 cells after 4 days by resazurin assay; format: cell-based
Hepatitis B virus [7] = experiment: Induction of HBV capsid core protein CP149 aggregation assessed as ratio between area under the curve for observed amount of core dimer and area under the curve for aggregated core protein at 20 uM after 24 hrs by size exclusion chromatographic analysis
How it was run: (§3)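 Recombinant HBV core assembly domain (aa 1–149, Cp149) was incubated with compound at 20 µM for 24 h, with a no-compound control run in parallel. Size exclusion chromatography gave the ratio of Cp149 dimer AUC to aggregated Cp149 AUC.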

[8] = molecular target: Core antigen (Hepatitis B virus) (UniProt Q03732); experiment: Induction of HBV Maleimidyl BoDIPY-FL-labeled capsid Cp*150 mutant aggregation incubated for 30 mins measured every 10 secs for 30 mins by fluorescence quenching assay
[9] = Cytotoxicity against human HepG2 cells after 6 days by resazurin assay; format: cell-based
Hepatitis B virus [10] = experiment: Induction of HBV capsid core protein CP149 aggregation assessed as large aberrant structure formation at 20 uM after 24 hrs by size exclusion chromatographic analysis; how it was run: as §3
HepG2 = experiment: as §1; format: cell-based; conditions: hepg2
[11] = molecular target: 5-hydroxytryptamine receptor 2B (Homo sapiens, UniProt P41595); experiment: Antagonist activity at 5-HT2B (unknown origin); format: functional
How it was run: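 Receptor/ion channel/transporter panel of 80 targets screened at 10 µM, giving percent effect at 5-HT2B; follow-up 5-HT2B functional testing in agonist and antagonist modes, with antagonist IC50 determined.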

[12] = Drug metabolism in human primary hepatocytes assessed as cleavage of N-phenylamide; format: ADME, cell-based, Hepatocyte
How it was run: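 Compound incubated with primary hepatocytes and checked for cleavage of the N-phenylamide bond.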

Chain of Core antigen (Hepatitis B virus) (Q03732 as listed by the source): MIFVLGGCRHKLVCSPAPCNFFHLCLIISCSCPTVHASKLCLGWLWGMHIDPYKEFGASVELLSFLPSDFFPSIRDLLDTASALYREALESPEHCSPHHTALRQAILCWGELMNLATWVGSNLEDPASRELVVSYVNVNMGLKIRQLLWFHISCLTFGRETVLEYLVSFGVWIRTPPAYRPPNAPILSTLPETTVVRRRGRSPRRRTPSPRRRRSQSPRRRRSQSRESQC
Chain of 5-hydroxytryptamine receptor 2B (P41595 whole entry): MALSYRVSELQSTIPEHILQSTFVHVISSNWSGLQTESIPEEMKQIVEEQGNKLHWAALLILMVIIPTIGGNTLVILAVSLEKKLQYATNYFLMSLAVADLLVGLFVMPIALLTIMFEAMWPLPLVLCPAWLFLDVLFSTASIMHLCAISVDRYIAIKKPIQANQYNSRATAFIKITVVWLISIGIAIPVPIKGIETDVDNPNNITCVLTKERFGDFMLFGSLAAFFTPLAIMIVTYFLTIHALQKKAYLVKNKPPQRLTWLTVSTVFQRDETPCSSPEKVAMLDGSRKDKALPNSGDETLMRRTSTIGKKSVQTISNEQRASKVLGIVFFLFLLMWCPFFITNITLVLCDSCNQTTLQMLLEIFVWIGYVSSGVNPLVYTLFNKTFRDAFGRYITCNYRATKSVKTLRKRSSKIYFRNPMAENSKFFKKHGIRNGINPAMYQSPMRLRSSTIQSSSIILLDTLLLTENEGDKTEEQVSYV

SMILES | EC50 (HBV genotype D) [nM] | CC50 [1] [µM] | solubility kinetic at 4 h [2] [µM] | EC50 (Hepatitis B virus [3]) [nM] | metabolised at 0.25 h, 1 µM [4] [%] | metabolised at 0.25 h, 1 µM [5] [%] | CC50 at 96 h [6] [µM] | Ratio (Hepatitis B virus [7]) | Activity [8] | Activity (HBV genotype D) | CC50 at 144 h [9] [µM] | Activity (Hepatitis B virus [10]) | EC20 (HepG2) [µM] | IC50 [11] [nM] | Drug metabolism [12]
CCc1cc(NC(=O)c2cccc(S(=O)(=O)NC(C)C)c2)ccc1F | 310 | 28.5 | 15 (≈ 5.47 µg/mL) | 2590 | 31 | 88 | – | – | – | – | – | – | – | – | –
Cc1cc(NC(=O)c2cccc(S(=O)(=O)NC3CCCC3)c2)ccc1F | 100 | – | 33 (≈ 12.4 µg/mL) | 420 | 66 | 97 | 48.2 | 0.02 | Active | – | – | – | – | – | –
O=C(Nc1cc(F)cc(F)c1)c1cccc(S(=O)(=O)NC2CCCC2)c1 | 280 | – | 28 (≈ 10.7 µg/mL) | 780 | 79 | 100 | > 25 | – | Active | – | – | – | – | – | –
O=C(Nc1ccc(F)c(F)c1)c1cccc(S(=O)(=O)N[C@H]2CCOC2)c1 | 380 | > 50 | > 100 | 510 | 5 | 42 | – | – | – | – | – | – | – | – | –
O=C(Nc1ccc(F)cc1)c1ccc(Cl)c(S(=O)(=O)N2CCCCCC2)c1 | 660 | – | 1 (≈ 0.411 µg/mL) | – | 98 | 100 | – | 0.01 | Active | Dose-dependent effect | 17 | inactive | – | – | –
CN1CCN(S(=O)(=O)c2cccc(C(=O)Nc3ccc(F)cc3)c2)CC1 | 26500 | – | > 100 | 11100 | 53 | 84 | > 100 | 6.3 | Active | – | – | – | – | – | –
O=C(Nc1cccnc1)c1cc(S(=O)(=O)NC2CCCCC2)ccc1F | – | – | > 100 | 24800 | 57 | 99 | > 25 | 9.8 | inactive | – | – | – | – | – | –
Cc1cc(NC(=O)c2cccc(S(=O)(=O)NC(C)C)c2)ccc1F | 70 | 47.5 | 41 (≈ 14.4 µg/mL) | 150 | 26 | 80 | – | – | Active | – | – | – | – | – | –
O=C(Nc1ccccc1)c1cccc(S(=O)(=O)NC2CCCC2)c1 | 600 | – | 91 (≈ 31.3 µg/mL) | – | 94 | 98 | – | 0.3 | Active | Dose-dependent effect | 27.2 | inactive | – | – | –
O=C(Nc1ccncc1)c1cc(S(=O)(=O)NC2CCCCC2)ccc1F | 5300 | – | > 100 | 16300 | 68 | 75 | > 25 | 6 | inactive | – | – | – | – | – | –
Cc1c(F)ccc(NC(=O)c2cccc(S(=O)(=O)NC3(C)COC3)c2)c1C | 2740 | > 25 | > 100 | 1650 | 0 | 77 | – | – | – | – | – | – | – | – | –
O=C(Nc1ccccc1)c1ccc(F)c(S(=O)(=O)NC2CCCCC2)c1 | 2230 | – | – | – | 100 | – | – | – | – | Dose-dependent effect | 16.4 | – | – | – | –
O=C(Nc1nccs1)c1cc(S(=O)(=O)NC2CCCCC2)ccc1F | 29300 | – | > 100 | > 25000 | 85 | 100 | > 25 | 9.7 | inactive | – | – | – | – | – | –
N#Cc1cc(NC(=O)c2cccc(S(=O)(=O)N[C@H]3CCOC3)c2)ccc1F | 810 | > 50 | > 100 | 980 | 13 | 27 | – | – | – | – | – | – | – | – | –
Cc1cc(NC(=O)c2cccc(S(=O)(=O)NC3(C)COC3)c2)c(C)cc1F | 3060 | > 25 | > 100 | 1910 | 1 | 78 | – | – | – | – | – | – | – | – | –
Cc1cc(F)cc(NC(=O)c2cccc(S(=O)(=O)NC3CCCC3)c2)c1 | 110 | – | 11 (≈ 4.14 µg/mL) | 1510 | 74 | 100 | > 23 | – | Active | – | – | – | – | – | –

SMILES | EC50 (HBV genotype D) [nM] | CC50 [1] [µM] | solubility kinetic at 4 h [2] [µM] | EC50 (Hepatitis B virus [3]) [nM] | metabolised at 0.25 h, 1 µM [4] [%] | metabolised at 0.25 h, 1 µM [5] [%] | CC50 at 96 h [6] [µM] | Ratio (Hepatitis B virus [7]) | Activity [8] | Activity (HBV genotype D) | CC50 at 144 h [9] [µM] | Activity (Hepatitis B virus [10]) | EC20 (HepG2) [µM] | IC50 [11] [nM] | Drug metabolism [12]
CC(C)NS(=O)(=O)c1cccc(C(=O)Nc2ccc(F)c(F)c2)c1 | 210 | – | > 100 | 400 | 18 | 60 | – | – | Active | – | – | – | 1 | 230 | –
O=C(Nc1ccc2ccccc2c1)c1cc(S(=O)(=O)NC2CCCCC2)ccc1F | 12700 | – | < 0.2 | > 25000 | 36 | 56 | 13 | 7.5 | inactive | – | – | – | – | – | –
O=C(Nc1ccccc1)c1cc(S(=O)(=O)N2CCCCC2)c(Cl)cc1Cl | 500 | – | 2 (≈ 0.827 µg/mL) | – | 99 | 100 | – | 0.2 | Active | Dose-dependent effect | > 25 | inactive | – | – | –
Cc1cc(NC(=O)c2cccc(S(=O)(=O)N[C@H]3CCOC3)c2)c(F)cc1F | 2220 | > 25 | > 100 | 3300 | 17 | 69 | – | – | – | – | – | – | – | – | –
O=C(Nc1ccc(F)cc1)c1cccc(C(=O)NC2CCCCC2)c1 | > 100000 | – | < 0.4 | > 25000 | 56 | 93 | > 100 | 6.4 | – | – | – | – | – | 90 | –
O=C(Nc1ccc(F)c(F)c1)c1cccc(S(=O)(=O)NC2CCCC2)c1 | 93 | – | 46 (≈ 17.5 µg/mL) | 360 | 45 | 86 | > 25 | – | Active | – | – | – | – | – | –
CC(C)NS(=O)(=O)c1cccc(C(=O)Nc2ccc(F)c(C3CC3)c2)c1 | 320 | 35.2 | 31 (≈ 11.7 µg/mL) | 910 | 27 | 61 | – | – | – | – | – | – | – | – | –
CCN(CC)S(=O)(=O)c1ccc(Cl)c(C(=O)Nc2ccccc2)c1 | 1040 | – | – | – | 80 | – | – | 0.7 | – | Dose-dependent effect | > 25 | inactive | – | – | –
COc1cc(NC(=O)c2cccc(S(=O)(=O)N[C@H]3CCOC3)c2)ccc1F | 2330 | > 25 | > 100 | 2660 | 20 | 35 | – | – | – | – | – | – | – | – | –
Cc1c(F)ccc(NC(=O)c2cccc(S(=O)(=O)N[C@H]3CCOC3)c2)c1F | 290 | > 25 | > 100 | 780 | 25 | 66 | – | – | – | – | – | – | – | – | –
Cc1cc(NC(=O)c2cccc(S(=O)(=O)NC3(C)COC3)c2)ccc1F | 120 | 47.1 | > 100 | 300 | 7 | 65 | – | – | Active | – | – | – | – | – | Metabolite_Detected
Cc1ccccc1NC(=O)c1cccc(S(=O)(=O)NC2CCCCC2)c1 | 4180 | – | – | – | 86 | – | – | – | – | – | > 25 | – | – | – | –
CC(C)NS(=O)(=O)c1cccc(C(=O)Nc2ccc(F)c(C(C)C)c2)c1 | 1400 | 29.8 | 13 (≈ 4.92 µg/mL) | 2790 | 31 | 96 | – | – | – | – | – | – | – | – | –
CN(C(=O)c1cccc(S(=O)(=O)NC2CCCC2)c1)c1ccc(F)cc1 | 89600 | – | > 100 | > 25000 | 100 | 100 | > 25 | – | inactive | – | – | – | – | – | –
Cc1c(NC(=O)c2cccc(S(=O)(=O)N[C@H]3CCOC3)c2)ccc(F)c1F | 3630 | > 25 | > 100 | 1910 | 37 | 68 | – | – | – | – | – | – | – | – | –
